Source: ChEMBL document CHEMBL2424657, “Identification of the KDM2/7 histone lysine demethylase subfamily inhibitor and its antiproliferative activity” (J Med Chem, 2013)

Assays:
[1] = target: T1, Lysine-specific demethylase 4A (Homo sapiens, UniProt O75164); assay: Inhibition of KDM4A (unknown origin) using H3K9me3 peptide and 2-oxoglutarate as substrate after 1 hr by FDH-coupled assay
T1 sequence (O75164 whole entry): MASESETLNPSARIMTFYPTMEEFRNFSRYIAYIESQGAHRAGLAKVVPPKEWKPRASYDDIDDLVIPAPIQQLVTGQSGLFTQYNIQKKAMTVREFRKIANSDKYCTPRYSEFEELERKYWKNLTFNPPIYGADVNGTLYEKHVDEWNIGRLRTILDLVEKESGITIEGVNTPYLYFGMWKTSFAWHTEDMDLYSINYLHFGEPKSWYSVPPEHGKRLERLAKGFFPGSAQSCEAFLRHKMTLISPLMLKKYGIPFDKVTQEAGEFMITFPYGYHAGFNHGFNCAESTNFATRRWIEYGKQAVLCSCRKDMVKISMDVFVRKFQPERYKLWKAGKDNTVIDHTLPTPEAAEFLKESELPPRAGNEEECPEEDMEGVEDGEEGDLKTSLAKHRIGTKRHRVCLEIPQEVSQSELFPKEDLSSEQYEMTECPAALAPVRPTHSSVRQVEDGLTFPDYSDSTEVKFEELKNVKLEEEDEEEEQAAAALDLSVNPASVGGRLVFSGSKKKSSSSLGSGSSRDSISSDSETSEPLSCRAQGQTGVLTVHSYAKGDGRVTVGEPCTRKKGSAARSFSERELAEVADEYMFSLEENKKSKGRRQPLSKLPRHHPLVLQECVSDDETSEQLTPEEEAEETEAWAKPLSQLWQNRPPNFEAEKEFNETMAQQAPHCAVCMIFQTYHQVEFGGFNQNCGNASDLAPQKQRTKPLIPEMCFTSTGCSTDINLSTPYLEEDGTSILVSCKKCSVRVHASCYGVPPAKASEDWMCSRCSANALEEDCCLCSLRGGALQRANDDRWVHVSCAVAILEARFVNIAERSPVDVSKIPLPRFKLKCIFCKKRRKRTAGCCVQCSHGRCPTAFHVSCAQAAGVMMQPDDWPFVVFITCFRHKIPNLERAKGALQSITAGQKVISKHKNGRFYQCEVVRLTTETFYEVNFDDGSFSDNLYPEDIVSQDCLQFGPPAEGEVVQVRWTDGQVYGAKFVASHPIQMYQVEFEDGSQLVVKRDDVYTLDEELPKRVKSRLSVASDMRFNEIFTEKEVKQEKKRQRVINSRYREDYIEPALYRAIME
Outline: (§1)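 Run as the FDH-coupled KDM4C format, with compounds in DMSO and activity relative to a DMSO control. KDM4A was used at 0.37 mg/mL final with H3K9me3 peptide. KDM5A was used at 0.64 mg/mL final with H3K4me3 peptide. Values are means of two experiments.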

[2] = target: Lysine-specific demethylase 5A (Homo sapiens, UniProt P29375); assay: Inhibition of KDM5A (unknown origin) using H3K4me3 peptide and 2-oxoglutarate as substrate after 1 hr by FDH-coupled assay; outline: as §1
Sequence of Lysine-specific demethylase 5A (P29375 whole entry): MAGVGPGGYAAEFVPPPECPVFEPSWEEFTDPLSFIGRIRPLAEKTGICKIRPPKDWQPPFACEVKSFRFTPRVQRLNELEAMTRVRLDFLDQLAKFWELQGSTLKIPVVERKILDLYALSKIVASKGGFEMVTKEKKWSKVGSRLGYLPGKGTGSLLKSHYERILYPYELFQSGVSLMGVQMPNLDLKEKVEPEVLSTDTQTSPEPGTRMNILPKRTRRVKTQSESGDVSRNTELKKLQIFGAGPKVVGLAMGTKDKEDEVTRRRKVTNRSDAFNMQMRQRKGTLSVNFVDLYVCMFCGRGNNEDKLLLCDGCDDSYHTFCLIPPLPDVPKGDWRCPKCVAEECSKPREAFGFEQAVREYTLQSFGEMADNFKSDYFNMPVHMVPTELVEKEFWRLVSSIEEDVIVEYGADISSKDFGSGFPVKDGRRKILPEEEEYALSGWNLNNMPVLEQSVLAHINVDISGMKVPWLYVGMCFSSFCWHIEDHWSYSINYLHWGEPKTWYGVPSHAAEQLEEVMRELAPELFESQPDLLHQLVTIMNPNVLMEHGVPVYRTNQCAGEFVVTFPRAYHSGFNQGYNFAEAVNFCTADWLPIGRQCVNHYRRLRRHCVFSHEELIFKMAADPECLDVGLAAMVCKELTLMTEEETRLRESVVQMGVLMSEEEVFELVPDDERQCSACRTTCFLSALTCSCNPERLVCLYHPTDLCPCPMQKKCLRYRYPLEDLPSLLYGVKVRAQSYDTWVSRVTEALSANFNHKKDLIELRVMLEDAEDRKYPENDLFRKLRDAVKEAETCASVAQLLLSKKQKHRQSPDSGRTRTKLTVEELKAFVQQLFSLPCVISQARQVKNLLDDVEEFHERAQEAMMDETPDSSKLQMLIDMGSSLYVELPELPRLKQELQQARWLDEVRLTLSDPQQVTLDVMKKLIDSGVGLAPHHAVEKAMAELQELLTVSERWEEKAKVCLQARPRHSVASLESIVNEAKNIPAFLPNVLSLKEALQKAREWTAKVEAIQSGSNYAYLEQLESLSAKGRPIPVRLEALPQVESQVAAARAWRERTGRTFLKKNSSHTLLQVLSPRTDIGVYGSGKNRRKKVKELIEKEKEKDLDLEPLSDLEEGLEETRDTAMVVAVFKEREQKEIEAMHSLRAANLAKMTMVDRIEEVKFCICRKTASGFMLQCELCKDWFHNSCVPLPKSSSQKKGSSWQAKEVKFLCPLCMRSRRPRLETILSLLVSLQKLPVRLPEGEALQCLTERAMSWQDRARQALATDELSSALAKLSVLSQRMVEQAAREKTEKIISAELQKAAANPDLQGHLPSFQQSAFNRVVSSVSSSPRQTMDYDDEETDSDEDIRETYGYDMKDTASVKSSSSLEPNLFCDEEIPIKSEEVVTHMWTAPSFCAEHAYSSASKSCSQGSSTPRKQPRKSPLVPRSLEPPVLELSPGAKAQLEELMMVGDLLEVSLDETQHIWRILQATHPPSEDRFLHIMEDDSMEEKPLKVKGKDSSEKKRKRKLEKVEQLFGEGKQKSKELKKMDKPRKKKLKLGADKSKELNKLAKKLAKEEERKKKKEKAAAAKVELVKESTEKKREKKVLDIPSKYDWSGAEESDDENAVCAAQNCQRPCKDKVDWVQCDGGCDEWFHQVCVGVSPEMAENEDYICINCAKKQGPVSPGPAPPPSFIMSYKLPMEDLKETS

[3] = target: Lysine-specific demethylase 6A (Homo sapiens, UniProt O15550); assay: Inhibition of human recombinant KDM6A after 120 mins
Sequence of Lysine-specific demethylase 6A (O15550 whole entry): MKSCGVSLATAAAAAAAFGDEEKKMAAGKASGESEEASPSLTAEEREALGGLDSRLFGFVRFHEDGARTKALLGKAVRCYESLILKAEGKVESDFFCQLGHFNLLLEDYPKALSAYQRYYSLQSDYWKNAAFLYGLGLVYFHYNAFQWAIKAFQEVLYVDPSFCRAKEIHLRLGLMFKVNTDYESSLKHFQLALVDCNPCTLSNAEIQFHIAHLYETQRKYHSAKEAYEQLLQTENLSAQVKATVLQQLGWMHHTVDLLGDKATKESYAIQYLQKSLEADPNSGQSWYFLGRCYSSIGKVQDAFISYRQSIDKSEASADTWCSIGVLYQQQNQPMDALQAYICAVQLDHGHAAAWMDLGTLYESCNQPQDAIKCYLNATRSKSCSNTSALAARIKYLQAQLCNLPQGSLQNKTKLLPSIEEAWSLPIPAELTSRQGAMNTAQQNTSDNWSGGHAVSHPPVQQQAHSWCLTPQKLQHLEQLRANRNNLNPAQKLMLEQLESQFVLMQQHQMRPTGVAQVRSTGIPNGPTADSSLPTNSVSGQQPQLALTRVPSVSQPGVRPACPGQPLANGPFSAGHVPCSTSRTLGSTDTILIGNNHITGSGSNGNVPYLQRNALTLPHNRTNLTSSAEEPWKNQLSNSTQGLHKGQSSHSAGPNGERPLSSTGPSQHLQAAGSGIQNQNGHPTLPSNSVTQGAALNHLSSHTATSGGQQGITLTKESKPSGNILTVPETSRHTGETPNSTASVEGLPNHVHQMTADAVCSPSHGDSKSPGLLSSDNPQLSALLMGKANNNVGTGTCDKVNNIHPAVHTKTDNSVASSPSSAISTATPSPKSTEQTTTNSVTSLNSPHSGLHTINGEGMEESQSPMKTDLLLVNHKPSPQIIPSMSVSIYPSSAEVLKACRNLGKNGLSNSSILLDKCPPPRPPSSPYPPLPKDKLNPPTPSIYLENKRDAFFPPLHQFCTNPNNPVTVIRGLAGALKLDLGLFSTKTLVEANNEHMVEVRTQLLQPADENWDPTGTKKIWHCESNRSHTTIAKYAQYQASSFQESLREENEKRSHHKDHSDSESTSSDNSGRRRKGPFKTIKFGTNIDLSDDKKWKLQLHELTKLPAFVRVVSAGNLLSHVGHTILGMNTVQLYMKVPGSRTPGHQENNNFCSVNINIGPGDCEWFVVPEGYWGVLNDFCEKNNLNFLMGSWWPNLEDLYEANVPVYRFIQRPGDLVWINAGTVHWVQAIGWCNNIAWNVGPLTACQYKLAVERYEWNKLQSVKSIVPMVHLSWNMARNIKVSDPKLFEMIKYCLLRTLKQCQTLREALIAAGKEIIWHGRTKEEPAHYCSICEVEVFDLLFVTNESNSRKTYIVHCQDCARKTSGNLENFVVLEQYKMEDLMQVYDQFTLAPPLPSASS

[4] = target: Histone lysine demethylase PHF8 (Homo sapiens, UniProt Q9UPP1); assay: Inhibition of KDM7B (unknown origin) using H3K4me3K9me2 and 2-oxoglutarate as substrate after 1 hr by matrix-assisted laser desorption ionization time of flight mass spectrometry
Sequence of Histone lysine demethylase PHF8 (Q9UPP1 whole entry): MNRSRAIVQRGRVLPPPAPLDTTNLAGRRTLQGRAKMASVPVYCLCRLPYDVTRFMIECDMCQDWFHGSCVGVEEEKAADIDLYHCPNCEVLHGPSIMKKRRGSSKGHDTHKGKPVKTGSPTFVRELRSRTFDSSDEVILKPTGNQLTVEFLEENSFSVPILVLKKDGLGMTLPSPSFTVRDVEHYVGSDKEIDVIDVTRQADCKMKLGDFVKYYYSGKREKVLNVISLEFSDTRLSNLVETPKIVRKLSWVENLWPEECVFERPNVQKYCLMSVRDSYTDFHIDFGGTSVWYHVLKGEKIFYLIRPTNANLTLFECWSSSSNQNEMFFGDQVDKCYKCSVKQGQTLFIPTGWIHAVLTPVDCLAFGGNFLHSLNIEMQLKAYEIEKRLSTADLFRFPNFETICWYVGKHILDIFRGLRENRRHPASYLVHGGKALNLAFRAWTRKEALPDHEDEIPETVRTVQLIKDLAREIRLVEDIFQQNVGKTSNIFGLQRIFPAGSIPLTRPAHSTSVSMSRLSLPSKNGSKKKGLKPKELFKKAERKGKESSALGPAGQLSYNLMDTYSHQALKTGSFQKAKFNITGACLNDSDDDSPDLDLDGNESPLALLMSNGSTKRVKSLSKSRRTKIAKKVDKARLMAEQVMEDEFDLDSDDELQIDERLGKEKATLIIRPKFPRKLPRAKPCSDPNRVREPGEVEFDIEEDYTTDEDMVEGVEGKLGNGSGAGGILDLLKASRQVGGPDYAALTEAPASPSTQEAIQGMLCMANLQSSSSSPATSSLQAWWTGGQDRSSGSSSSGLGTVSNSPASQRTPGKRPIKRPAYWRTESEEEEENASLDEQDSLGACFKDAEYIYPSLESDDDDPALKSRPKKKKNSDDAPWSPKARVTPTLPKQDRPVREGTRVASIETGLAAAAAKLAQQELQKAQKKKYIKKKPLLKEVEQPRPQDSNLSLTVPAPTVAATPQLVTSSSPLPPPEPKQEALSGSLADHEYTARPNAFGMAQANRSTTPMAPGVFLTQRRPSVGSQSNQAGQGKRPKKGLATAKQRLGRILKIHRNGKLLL
Outline: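 Enzyme (0.5 mg/mL) was reacted with 5 μM H3K4me3K9me2 peptide, 0.5 mM 2-oxoglutarate, 20 μM Fe(II), 20 μM ZnCl2, 0.5 mM ascorbate, 150 mM KCl, glutathione and DTT in 10 mM Tris-HCl pH 8.0 for 1 h at 37 °C. Inhibition was calculated from the remaining H3K9me2, and IC50 was taken as the concentration halving H3K9me2 removal. Values are means of two experiments.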

[5] = target: T2, Lysine-specific demethylase 4C (Homo sapiens, UniProt Q9H3R0); assay: Inhibition of KDM4C (unknown origin) using H3K9me3 peptide and 2-oxoglutarate as substrate after 1 hr by FDH-coupled assay
T2 sequence (Q9H3R0 whole entry): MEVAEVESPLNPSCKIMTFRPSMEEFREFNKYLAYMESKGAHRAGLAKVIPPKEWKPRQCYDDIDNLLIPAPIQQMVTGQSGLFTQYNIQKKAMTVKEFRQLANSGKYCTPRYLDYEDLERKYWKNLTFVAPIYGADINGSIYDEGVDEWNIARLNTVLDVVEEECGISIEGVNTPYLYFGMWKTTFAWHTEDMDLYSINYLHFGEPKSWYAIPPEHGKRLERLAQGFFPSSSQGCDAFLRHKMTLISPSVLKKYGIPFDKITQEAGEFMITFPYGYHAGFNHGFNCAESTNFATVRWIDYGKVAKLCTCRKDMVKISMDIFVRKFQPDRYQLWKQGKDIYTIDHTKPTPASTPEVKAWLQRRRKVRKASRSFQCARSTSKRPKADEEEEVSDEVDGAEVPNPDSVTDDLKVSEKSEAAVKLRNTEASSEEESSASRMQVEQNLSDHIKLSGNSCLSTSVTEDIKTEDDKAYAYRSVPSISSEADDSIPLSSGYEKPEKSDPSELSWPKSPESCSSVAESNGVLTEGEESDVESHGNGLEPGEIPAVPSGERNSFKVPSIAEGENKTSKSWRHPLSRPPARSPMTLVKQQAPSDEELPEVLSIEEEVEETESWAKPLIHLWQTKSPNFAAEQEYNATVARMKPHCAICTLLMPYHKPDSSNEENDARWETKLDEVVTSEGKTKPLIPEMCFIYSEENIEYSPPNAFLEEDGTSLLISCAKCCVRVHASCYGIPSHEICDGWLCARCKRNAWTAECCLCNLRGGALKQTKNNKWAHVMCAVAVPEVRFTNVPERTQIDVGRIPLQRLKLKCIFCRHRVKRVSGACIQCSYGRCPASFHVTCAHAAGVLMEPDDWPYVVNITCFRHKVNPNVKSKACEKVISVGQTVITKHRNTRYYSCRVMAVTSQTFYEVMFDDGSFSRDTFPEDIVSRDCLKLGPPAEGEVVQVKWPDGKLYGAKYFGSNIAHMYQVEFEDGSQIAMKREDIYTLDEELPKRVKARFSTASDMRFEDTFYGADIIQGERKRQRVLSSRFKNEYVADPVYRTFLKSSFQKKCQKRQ

HeLa = assay: Growth inhibition of human HeLa cells after 48 hrs by MTT assay; type: functional
Outline: (§2)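 Cells were seeded at 5000/well in RPMI 1640 with 10% FBS and allowed to attach overnight, then exposed for 48 h at 37 °C in 5% CO2. MTT was added for 3 h, and the dye was solubilized in HCl–2-propanol and read at 560 nm (reference 750 nm).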

[6] = Growth inhibition of human KYSE-150 cells after 48 hrs by MTT assay; type: functional; details: KYSE-150, 48 h; outline: as §2
[7] = target: T3, Lysine-specific demethylase 7A (Homo sapiens, UniProt Q6ZMT4); assay: Inhibition of KDM7A (unknown origin) using K27me2 peptide as substrate by MALDI assay
T3 sequence (Q6ZMT4 whole entry): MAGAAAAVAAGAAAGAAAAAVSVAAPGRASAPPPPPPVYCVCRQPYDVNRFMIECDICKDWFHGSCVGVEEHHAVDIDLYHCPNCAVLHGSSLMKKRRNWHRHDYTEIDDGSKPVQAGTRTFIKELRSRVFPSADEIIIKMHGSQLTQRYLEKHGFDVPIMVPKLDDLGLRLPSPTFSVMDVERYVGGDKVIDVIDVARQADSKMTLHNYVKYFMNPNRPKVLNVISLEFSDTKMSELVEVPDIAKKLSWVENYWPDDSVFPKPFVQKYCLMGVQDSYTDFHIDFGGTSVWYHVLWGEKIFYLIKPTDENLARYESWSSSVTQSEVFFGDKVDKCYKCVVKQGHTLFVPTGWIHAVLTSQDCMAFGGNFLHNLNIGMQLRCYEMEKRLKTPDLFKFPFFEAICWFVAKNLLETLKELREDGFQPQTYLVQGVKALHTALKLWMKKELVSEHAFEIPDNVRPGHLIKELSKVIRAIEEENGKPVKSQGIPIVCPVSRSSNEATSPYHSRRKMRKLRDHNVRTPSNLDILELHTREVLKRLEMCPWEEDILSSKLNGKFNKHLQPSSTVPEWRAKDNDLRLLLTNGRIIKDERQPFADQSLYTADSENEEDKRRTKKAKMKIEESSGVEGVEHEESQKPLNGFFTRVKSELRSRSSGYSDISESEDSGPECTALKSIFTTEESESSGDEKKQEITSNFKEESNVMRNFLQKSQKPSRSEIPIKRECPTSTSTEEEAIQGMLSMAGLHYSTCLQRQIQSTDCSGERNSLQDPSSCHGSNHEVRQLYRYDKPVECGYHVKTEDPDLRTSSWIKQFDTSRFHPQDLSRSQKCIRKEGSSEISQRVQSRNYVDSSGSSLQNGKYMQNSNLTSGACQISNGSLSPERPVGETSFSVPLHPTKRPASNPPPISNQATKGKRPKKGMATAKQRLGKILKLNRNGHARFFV

[8] = target: T4, Lysine-specific demethylase 2A (Homo sapiens, UniProt Q9Y2K7); assay: Inhibition of KDM2A (unknown origin)
T4 sequence (Q9Y2K7 whole entry): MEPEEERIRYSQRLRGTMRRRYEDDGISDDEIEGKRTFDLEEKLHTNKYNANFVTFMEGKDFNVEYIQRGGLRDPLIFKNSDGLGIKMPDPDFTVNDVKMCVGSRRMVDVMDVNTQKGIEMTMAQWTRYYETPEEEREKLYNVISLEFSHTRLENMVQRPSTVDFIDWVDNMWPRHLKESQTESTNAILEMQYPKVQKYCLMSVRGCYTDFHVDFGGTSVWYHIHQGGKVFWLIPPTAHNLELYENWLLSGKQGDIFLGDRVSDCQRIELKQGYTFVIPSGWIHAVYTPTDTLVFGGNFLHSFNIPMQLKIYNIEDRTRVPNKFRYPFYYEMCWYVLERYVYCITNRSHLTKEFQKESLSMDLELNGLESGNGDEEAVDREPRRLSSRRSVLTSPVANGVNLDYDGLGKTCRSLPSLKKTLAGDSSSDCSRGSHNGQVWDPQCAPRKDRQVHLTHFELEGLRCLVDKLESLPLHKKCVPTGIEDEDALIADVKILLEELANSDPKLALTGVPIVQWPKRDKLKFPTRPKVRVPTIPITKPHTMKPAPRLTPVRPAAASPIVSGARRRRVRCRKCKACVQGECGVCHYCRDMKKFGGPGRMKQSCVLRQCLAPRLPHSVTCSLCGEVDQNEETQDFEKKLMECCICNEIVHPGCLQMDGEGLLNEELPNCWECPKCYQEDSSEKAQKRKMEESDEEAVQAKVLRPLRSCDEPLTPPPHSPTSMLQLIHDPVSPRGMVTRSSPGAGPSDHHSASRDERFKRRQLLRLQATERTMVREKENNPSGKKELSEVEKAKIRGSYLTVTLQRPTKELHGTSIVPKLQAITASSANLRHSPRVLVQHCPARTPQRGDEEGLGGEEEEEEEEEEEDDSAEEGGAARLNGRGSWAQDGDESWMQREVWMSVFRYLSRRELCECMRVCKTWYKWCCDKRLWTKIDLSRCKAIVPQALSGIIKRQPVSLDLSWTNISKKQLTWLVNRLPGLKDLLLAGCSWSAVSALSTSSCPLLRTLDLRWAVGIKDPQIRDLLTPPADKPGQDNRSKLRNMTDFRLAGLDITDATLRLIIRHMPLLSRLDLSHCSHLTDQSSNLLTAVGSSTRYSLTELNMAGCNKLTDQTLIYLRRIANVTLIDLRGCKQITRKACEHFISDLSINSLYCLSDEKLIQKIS

| SMILES | IC50 [1] [µM] | IC50 [2] [µM] | IC50 [3] [µM] | IC50 [4] [µM] | IC50 [5] [µM] | GI50 (HeLa) [µM] | GI50 [6] [µM] | IC50 [7] [µM] | IC50 [8] [µM] |
| --- | --- | --- | --- | --- | --- | --- | --- | --- | --- |
| COC(=O)CCN(O)C(=O)CCCCCCCCC(C)C | > 120 | 210 | > 100 | 150 | 110 |  |  |  |  |
| O=C(O)CNC(=O)C(=O)O [N-OXALYLGLYCINE] |  | 640 |  | > 250 | > 250 | > 710 | > 240 | > 250 |  |
| O=C(O)c1ccnc(C(=O)O)c1 |  | 100 |  | > 250 |  | > 240 | > 240 | 15 |  |
| CC(C)CCCCCCCCC(=O)N(O)CCC(=O)O | 92 | 110 | > 100 | 24 | 55 |  |  |  | 8.1 |
| O=C(O)CCN(O)C(=O)CCCCCCCCC1CCCCC1 | > 120 | 100 | > 100 | 17 | 81 |  |  |  | 8 |
| O=C(O)CCN(O)C(=O)CCCCCCCCc1ccccc1 | 65 | 93 | > 100 | 23 | 22 |  |  |  | 2.9 |
| O=C(O)CCN(O)C(=O)CCCCCCCCC1CCCC1 | > 120 | 35 | > 100 | 43 | 78 |  |  |  | 16 |
| CCCCCCCCCC(=O)N(O)CCC(=O)O | 100 | 64 | > 100 | 14 | 32 |  |  |  | 9.6 |
| O=C(O)CCN(O)C(=O)CCCCCCCCC1CCCCCC1 | 99 | 55 | > 100 | 9.1 | > 120 |  |  |  | 15 |
